BaF3 parental: reduces parental Ba/F3 cell viability, JAK2V617F counter-screen. AID 1486. inhibition, % at 5.6 µM. CellTiter-Glo ATP luminescence. hit rate 1.1% among 220,000;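 active means inhibition above a per-campaign cutoff, the mean inhibition of all tested compounds plus 3 SD, cut at about 27% in these data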;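 further: 0% = DMSO wells and 100% = JAK Inhibitor I control wells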
bCat nuc transl: alters nuclear translocation of beta-catenin in HeLa cells | nuclear translocation activity, % at 5 µM | hit rate 0.3% among 190,000 | immunofluorescence imaging;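 active means nuclear translocation activity above 50% at 5 µM, with a well cell count of 50 or more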;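 further: per-cell ratio of nuclear to cytoplasmic median beta-catenin stain intensity; plate controls were DMSO negative control for no effect and GSK-3 inhibitor IX positive control for full effect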
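assay system = human HeLa cells, endogenous beta-catenin | times = compound treatment 24 h, 37°C, 5% CO2 | detection = Anti-beta-catenin immunofluorescence on PFA-fixed, Triton-permeabilized cells, DAPI nuclei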
Ba/F3 V617F tox: reduce viability of Ba/F3 cells dependent on JAK2V617F; Ba/F3 EpoR-JAK2V617F viability, ATP luminescence; inhibition, % at 5.6 µM; hit rate 1.1% among 220,000; AID 1446;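 active means inhibition above the campaign mean plus 3 SD over all tested compounds, cut at about 24% in these data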;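 further: cytokine-independent growth of Ba/F3 cells driven by EpoR plus mutant JAK2; 0% = DMSO-treated cells and 100% = JAK inhibitor I control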
APP 5UTR inh: APP translation inhibition | inhibition, % at 2 µM | hit rate 0.82% among 190,000 | SH-SY5Y APP 5'UTR-luciferase reporter, luminescence;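 active means inhibition above a set limit, derived from the sample mean plus 3 SD, cut at about 45% in these data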
Lmaj promast: inhibitors of Leishmania major promastigote growth. Leishmania major promastigotes, resazurin fluorescence viability. inhibition, % at 10 µM. hit rate 9% among 200,000. AID 1063; in the data active means inhibition above about 50%;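 further: promastigotes grown with compound for 44 hours at 28 °C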
MT stabilizer: microtubule stabilization, imaging screen | HeLa tubulin immunostaining HCS, 24 h; share of cells brighter than vehicle mean+2SD | % tubulin-high responders, % at 10 µM | hit rate 0.83% among 200,000 | AID 2205;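 active means plate Z-score above 3 for both tubulin-high and condensed-nucleus cell shares, with cell loss under 80%, at 10 µM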;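 further: anti alpha tubulin signal scored within the nucleus-defined area of each cell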
Numbers without * were called inactive; . = no result shown. In the library only some 9.6% were active in any assay of this set; here they are far more common.

SMILES	BaF3 parental	bCat nuc transl	Ba/F3 V617F tox	APP 5UTR inh	Lmaj promast	MT stabilizer
Cc1ccc2c(c1)cc(CN(Cc1cccnc1)C(=O)NCc1ccccc1)c1nnnn12	1	-1	0	5	100*	3
COc1ccc(NC(=O)CSc2nnc3n2CCCCC3)cc1	3	-3	-1	-9	-3	3
CC(=O)Nc1ccc(OCC(O)CN2CCN(Cc3ccccc3)CC2)cc1 (centres undefined)	-1	-1	-1	-1	-8	4
Oc1cccc(/C=N/Nc2ncnc3c2ncn3Cc2ccccc2)c1	6	0	5	-15	66*	2
CCCC(=O)OCCNc1cc(SCc2ccco2)c2nonc2c1[N+](=O)[O-]	1	2	-1	-16	16	2
CCOC(=O)c1sc2ccccc2c1NC(=O)c1coc2ccccc2c1=O	-4	2	-3	-10	58*	6
CC1=C(C(=O)OC(C)C)C(c2ccc(C)o2)C(C(=O)OC(C)C)=C(C)N1	-2	-1	-4	.	.	.
COc1ccc(Cl)cc1NC(=O)CN1CCc2ccccc21	3	0	-1	-10	5	5
COc1ccc(C)cc1S(=O)(=O)Nc1cccc(Cl)c1	10	.	2	9	99*	1
Nc1nc2ccccc2n1/N=C/c1cccnc1	2	.	-4	-18	21	2
Cc1cc(C)nc(NS(=O)(=O)c2ccc(N/C=C/C(=O)c3ccc(Cl)cc3)cc2)n1	-4	2	-2	1	58*	2
Cc1ccccc1Nc1nnc(SCC(=O)NC(=O)Nc2ccc3c(c2)OCCO3)s1	5	.	2	-28	60*	5
O=C(N/N=C1\CC2CC=CC12)c1ccccc1Cl (centres undefined)	3	1	1	-8	-1	7
CC(C)N(C(=O)Cn1c(Cl)nc2ccccc21)C(C)C	2	-1	2	20	-6	1
Cc1ccc(C2CC(=O)C=C(NCc3ccccc3)C2)cc1 (centres undefined)	-1	18	0	.	.	.
CCCCCCN1C=CC(=C2C(=O)c3ccccc3C2=O)C=C1	11	-4	5	-48	11	1
COc1ccc(NS(=O)(=O)c2ccc(N3CCOCC3)c(NC(=O)c3ccccc3Cl)c2)cc1	42*	0	43*	-2	97*	6
CC1CCN(c2nc(N3CCCCC3)nc(N3CCCCC3)n2)CC1	3	0	0	-16	8	4
Cc1cc([N+](=O)[O-])ccc1NC(=O)Nc1ccc(F)cc1F	4	-5	0	18	67*	2
CCOc1ccc(-c2nnc(-c3ccncc3)o2)cc1OCC	3	1	-1	-14	78*	4
CCN(CC)CCC(=O)NN	0	0	2	-5	-6	5
Cc1cc(NC(=O)CS(=O)(=O)Cc2ccccc2)no1	3	0	-1	23	-3	4
C1CCC(c2nn3c(-c4n[nH]c5c4CCC5)nnc3s2)CC1	7	0	4	11	38	5
COc1ccc(NC(=O)CSc2nnc(Cc3cccs3)n2-c2ccc(C)cc2)cc1	6	-5	3	-7	98*	2
CC1CC(C)CN(CCOCCSc2ccccc2)C1 (centres undefined)	7	2	0	-2	89*	4
SMILES	BaF3 parental	bCat nuc transl	Ba/F3 V617F tox	APP 5UTR inh	Lmaj promast	MT stabilizer
CCC(C)NC(=S)Nc1ccc2nc(N3CCN(CC)CC3)cc(C)c2c1 (centres undefined)	3	22	-2	-8	94*	8
COCCOCC(O)CN1CCN(c2ccccc2)CC1 (centres undefined)	-1	-1	0	15	0	2
COc1ccc(C)cc1N(CC(=O)N1CCc2ccccc2C1)S(C)(=O)=O	1	0	-4	3	-5	3
O=C(Nc1nc(-c2ccccc2)c(-c2ccccc2)s1)c1ccc(S(=O)(=O)N2CCCCC2)cc1	6	.	-3	-2	99*	2
CC1=C(C(=O)c2ccccc2)C(c2ccc(OC(F)F)cc2)NC(=S)N1 (centres undefined)	2	4	-2	-9	24	22*
CN(c1ccccc1)c1ccc(/C=N/NC(=O)CC#N)cc1	5	.	-3	15	-3	3
Cc1nn(-c2ccccc2)c(Cl)c1/C=C1/C(=N)N2N=C(C(C)C)SC2=NC1=O	2	-3	-2	-15	6	9.9*
CC(O)CNCCNCc1c(OCc2ccccc2)ccc2ccccc12 (centres undefined)	11	-1	3	3	101*	2
CCCn1c(SCC(=O)NCc2ccc(OC)cc2)n[nH]c1=O	1	-3	2	3	-8	3
CSCc1cc(N2CCCC2)nc(-c2ccccc2)n1	4	-2	-1	-6	68*	2
CNC(=O)C1CC(=O)N(Cc2ccc3c(c2)OCO3)C(=Nc2ccc(OC)cc2)S1 (centres undefined)	4	-4	0	10	-6	2
COCc1nnc(SCC(=O)NCc2ccccc2)n1-c1ccccc1	1	1	2	13	-7	5
O=Nc1c(O)n(Cc2ccc(Cl)cc2)c2ccccc12	8	-1	1	7	-4	1
COCCCNC(=O)c1cccn2c(=O)c3cc4ccccc4cc3nc12	3	5	8	-110	90*	4
CC1=C(C)CC(C(=O)Nc2cccc([N+](=O)[O-])c2)C(C(=O)O)C1 (centres undefined)	9	.	-1	-4	67*	3
Cc1oc(-c2ccccc2)cc1C(=O)NC1CCN(Cc2ccccc2)CC1	2	1	5	.	.	.
CC1(C)CC(=O)C(C(C2=C(O)CC(C)(C)CC2=O)c2ccc(O)c([N+](=O)[O-])c2)=C(O)C1	94*	0	3	-18	-6	3
COC(=O)Cc1n[nH]c(=S)[nH]c1=O	4	1	-2	50*	-1	5
OCCN(CCO)CC(O)COCCC12CC3CC(CC(C3)C1)C2 (centres undefined)	1	0	-3	-2	71*	1
CC(C)Oc1ncnc2c1[nH]c1ccccc12	36*	-4	0	.	.	.
COc1ccccc1N1C(=O)C2C(c3ccc(F)cc3)NN(C(=O)c3ccc(C)cc3)C2C1=O (centres undefined)	-2	-2	-2	12	1	3
Cc1cnc(SCCc2ccncc2)nc1C	4	-1	-2	-6	14	4
Cc1ccc(-n2nc(C)c(NC(=O)CCl)c2C)cc1C	14	13	5	-27	56*	7
C=CCSc1nc(C)c(Cc2cccc3ccccc23)c(=O)[nH]1	6	1	0	-7	6	5
Cc1ccsc1/C=C(\C(=O)c1ccc(OC(C)C)cc1)c1nc2ccccc2o1	4	1	-2	-21	100*	5
S=C(Nc1cccc(Cl)c1)N1CCN(Cc2ccccc2)CC1	9	3	1	4	23	2

High-throughput results as filed in PubChem BioAssay.
